Data from ChEMBL document CHEMBL1136835, “CB2 selective sulfamoyl benzamides: optimization of the amide functionality” (Bioorg Med Chem Lett, 2009).

Assays:
Cannabinoid receptor 2 [1] = molecular target: T1, Cannabinoid receptor 2 (Homo sapiens, UniProt P34972); assay: Agonist activity at human cloned CB2 receptor assessed as stimulation of [35S]GTPgammaS binding
Cannabinoid receptor 2 [2] = molecular target: T1, Cannabinoid receptor 2; assay: Displacement of [3H]CP-55940 from human cloned CB2 receptor by scintillation spectrometry
How it was run: (§1)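 Cloned human CB1 or CB2 receptor membranes incubated with 0.2–0.6 nM [3H]CP55940 in 50 mM Tris–HCl pH 7.0 with 5.0 mM MgCl2, 1.0 mM EGTA and 1.0 mg/ml fatty-acid-free BSA. CB2 ran 60 min at room temperature and CB1 120 min at 30 °C. Samples filtered through PEI/BSA-soaked GF/C filters and rinsed six times with cold buffer. Counted by scintillation, with nonspecific binding defined by WIN55212-2. Ki is the geometric mean of at least three determinations.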

Cannabinoid receptor 1 [3] = molecular target: T2, Cannabinoid receptor 1 (Homo sapiens, UniProt P21554); assay: Displacement of [3H]CP-55940 from human cloned CB1 receptor by scintillation spectrometry; how it was run: as §1
Homo sapiens = species: Homo sapiens; assay: Ratio of Ki for human cloned CB1 receptor to Ki for human cloned CB2 receptor; how it was run: as §1
[4] = Metabolic stability in human liver microsomes after 30 mins; type: ADME, Microsome; conditions: read-out: Stability
Rattus norvegicus [5] = assay: Antiallodynic activity in rat hind paw incisional model assessed as mechanical paw-withdrawal threshold at 30 mg/kg, ip after 30 mins relative to control; type: functional; conditions: route intraperitoneal
How it was run: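 Rat hindpaw incision model. Mechanical paw-withdrawal threshold measured on the left hindpaw, 30 min after ip dosing at 30 mg/kg. N = 8 per group. Compared with the vehicle-treated group.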

[6] = Metabolic stability in rat liver microsomes after 30 mins; type: ADME, Microsome; conditions: read-out: Stability
Rattus norvegicus [7] = assay: Antiallodynic activity in rat hind paw incisional model assessed as mechanical paw-withdrawal threshold at 300 mg/kg, po after 120 mins in presence of aminobenzotriazole relative to aminobenzotriazole-treated control; type: functional
How it was run: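 Rat hindpaw incision model. Rats pretreated with the P450 suicide inhibitor aminobenzotriazole, then dosed 300 mg/kg po 120 min before testing. Left hindpaw mechanical withdrawal threshold read, N = 8 per group. One-way ANOVA with protected t-test against ABT-vehicle incised animals.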

Cannabinoid receptor 1 [8] = molecular target: T2, Cannabinoid receptor 1; assay: Displacement of [3H]CP-55940 from human cloned CB1 receptor at 10 uM by scintillation spectrometry

T2 sequence (P21554 whole entry): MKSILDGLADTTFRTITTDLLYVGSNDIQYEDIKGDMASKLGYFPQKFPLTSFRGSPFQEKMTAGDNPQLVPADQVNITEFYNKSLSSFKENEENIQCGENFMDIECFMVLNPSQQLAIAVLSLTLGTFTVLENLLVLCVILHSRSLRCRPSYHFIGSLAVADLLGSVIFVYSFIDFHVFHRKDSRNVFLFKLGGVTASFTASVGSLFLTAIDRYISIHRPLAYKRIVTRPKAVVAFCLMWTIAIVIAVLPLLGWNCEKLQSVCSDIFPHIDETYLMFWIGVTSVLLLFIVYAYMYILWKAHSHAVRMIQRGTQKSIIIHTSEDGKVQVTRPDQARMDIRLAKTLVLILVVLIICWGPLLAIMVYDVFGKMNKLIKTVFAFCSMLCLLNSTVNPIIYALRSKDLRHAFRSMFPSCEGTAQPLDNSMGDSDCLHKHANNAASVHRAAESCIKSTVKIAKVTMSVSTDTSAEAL
T1 sequence (P34972 whole entry): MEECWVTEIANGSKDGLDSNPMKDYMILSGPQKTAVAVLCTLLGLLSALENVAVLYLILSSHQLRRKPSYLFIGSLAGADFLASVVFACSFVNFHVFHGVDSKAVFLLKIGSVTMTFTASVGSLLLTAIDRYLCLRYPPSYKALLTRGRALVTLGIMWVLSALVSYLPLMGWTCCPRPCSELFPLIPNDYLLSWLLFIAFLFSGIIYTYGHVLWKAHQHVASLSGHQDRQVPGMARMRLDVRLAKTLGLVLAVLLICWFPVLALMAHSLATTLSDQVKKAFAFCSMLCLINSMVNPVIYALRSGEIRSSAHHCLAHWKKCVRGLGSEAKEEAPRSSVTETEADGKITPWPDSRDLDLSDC

Row | Structure (SMILES) | EC50 (Cannabinoid receptor 2 [1]) [nM] | Ki (Cannabinoid receptor 2 [2]) [nM] | Ki (Cannabinoid receptor 1 [3]) [nM] | Ratio Ki (Homo sapiens) | remaining at 0.5 h [4] [%] | Activity (Rattus norvegicus [5]) [%] | remaining at 0.5 h [6] [%] | Activity (Rattus norvegicus [7]) [%] | Activity (Cannabinoid receptor 1 [8]) [%]
1 | Cc1ccc(-c2nc(C(C)(C)C)cs2)cc1S(=O)(=O)N1CCOCC1 | 21 | 5.7 | 260 | 47 | – | – | – | – | –
2 | Cc1ccc(-c2nc(CC(C)(C)C)c[nH]2)cc1S(=O)(=O)N1CCOCC1 | 47 | 36 | 1100 | 31 | – | – | – | – | –
3 | Cc1ccc(NC(=O)C(C(C)(C)C)C(C)(C)C)cc1S(=O)(=O)N1CCOCC1 | 31 | 11 | 1200 | 110 | – | – | – | – | –
4 | Cc1ccc(-c2c[nH]c(C(C)(C)C)n2)cc1S(=O)(=O)N1CCOCC1 | 130 | 81 | 770 | – | – | – | – | – | –
5 | Cc1ccc(-c2nc(CC3CCCCC3)cs2)cc1S(=O)(=O)N1CCOCC1 | 120 | 23 | 390 | 17 | – | – | – | – | –
6 | Cc1ccc(NC(=O)[C@H]2C(C)(C)[C@@H]3CC[C@@]2(C)C3)cc1S(=O)(=O)N1CCOCC1 | 49 | 9.4 | 1200 | 130 | – | – | – | – | –
7 | Cc1ccc(NC(=O)C2CCCCC2)cc1S(=O)(=O)N1CCOCC1 | – | 120 | 1900 | 16 | – | – | – | – | –
8 | Cc1ccc(NC(=O)[C@@H]2C(C)(C)[C@@H]3CC[C@@]2(C)C3)cc1S(=O)(=O)N1CCOCC1 | 9.6 | 1.7 | 640 | 380 | – | – | – | – | –
9 | Cc1ccc(-c2cnc(C(C)(C)C)[nH]2)cc1S(=O)(=O)N1CCOCC1 | – | – | – | 9.4 | – | – | – | – | –
10 | Cc1ccc(NC(=O)C2(C)CCCCC2)cc1S(=O)(=O)N1CCOCC1 | 33 | 35 | 1200 | 34 | – | – | – | – | –
11 | Cc1ccc(NC(=O)C2C(C)(C)C2(C)C)cc1S(=O)(=O)N1CCOCC1 | 11 | 23 | 3400 | 150 | 1 | 183 | 2 | 262 | –
12 | Cc1ccc(-c2n[nH]c(C(C)(C)C)n2)cc1S(=O)(=O)N1CCOCC1 | 130 | 100 | 530 | 5.3 | – | – | – | – | –
13 | Cc1ccc(NC(=O)C(C)(C)C)cc1S(=O)(=O)N1CCOCC1 | – | 540 | – | – | – | – | – | – | 4.7
14 | Cc1ccc(C(=O)N[C@H]2C(C)(C)[C@@H]3CC[C@@]2(C)C3)cc1S(=O)(=O)N1CCOCC1 | 25 | 48 | 540 | 11 | – | – | – | – | –
15 | Cc1ccc(-c2noc(CC3CCCCC3)n2)cc1S(=O)(=O)N1CCOCC1 | 110 | 130 | 740 | 5.9 | – | – | – | – | –
16 | Cc1ccc(-c2noc(CC(C)(C)C)n2)cc1S(=O)(=O)N1CCOCC1 | 70 | 59 | 270 | 4.5 | – | – | – | – | –
17 | Cc1ccc(NC(=O)c2ccc(Cl)cc2)cc1S(=O)(=O)N1CCOCC1 | – | 2900 | – | – | – | – | – | – | 25
18 | Cc1ccc(C(=O)N[C@@H]2C(C)(C)[C@@H]3CC[C@@]2(C)C3)cc1S(=O)(=O)N1CCOCC1 | 4.6 | 3.9 | 130 | 31 | – | – | – | – | –
19 | Cc1ccc(-c2cc(C(C)(C)C)[nH]n2)cc1S(=O)(=O)N1CCOCC1 | 130 | 160 | 6990 | – | – | – | – | – | –

Row | Structure (SMILES) | EC50 (Cannabinoid receptor 2 [1]) [nM] | Ki (Cannabinoid receptor 2 [2]) [nM] | Ki (Cannabinoid receptor 1 [3]) [nM] | Ratio Ki (Homo sapiens) | remaining at 0.5 h [4] [%] | Activity (Rattus norvegicus [5]) [%] | remaining at 0.5 h [6] [%] | Activity (Rattus norvegicus [7]) [%] | Activity (Cannabinoid receptor 1 [8]) [%]
20 | Cc1ccc(NC(=O)c2ccccc2Cl)cc1S(=O)(=O)N1CCOCC1 | 390 | 170 | 1100 | 6.5 | – | – | – | – | –
21 | Cc1ccc(-c2nnn[nH]2)cc1S(=O)(=O)N1CCOCC1 | – | > 5000 | > 5000 | – | – | – | – | – | –
22 | Cc1ccc(-c2nc(CC(C)(C)C)cs2)cc1S(=O)(=O)N1CCOCC1 | 23 | 5.2 | 200 | 38 | – | – | – | – | –
23 | Cc1ccc(NC(=O)c2cccc(Cl)c2)cc1S(=O)(=O)N1CCOCC1 | 220 | 120 | 270 | 2.3 | – | – | – | – | –
24 | Cc1ccc(NC(=O)[C@H]2C[C@@]3(C)CC[C@]2(C)O3)cc1S(=O)(=O)N1CCOCC1 | – | 2000 | – | – | – | – | – | – | 44
25 | Cc1ccc(-c2n[nH]c(CC(C)(C)C)n2)cc1S(=O)(=O)N1CCOCC1 | 64 | 85 | 140 | 1.6 | – | – | – | – | –
26 | O=C(NCc1ccccc1)c1ccc(Br)c(S(=O)(=O)N2CCOCC2)c1 | – | 800 | > 1000 | – | – | – | – | – | –
27 | Cc1ccc(NC(=O)C2CCCCC2(C)C)cc1S(=O)(=O)N1CCOCC1 (stereo unspecified) | 8400 | 11 | 790 | 72 | – | – | – | – | –
28 | Cc1ccc(-c2n[nH]c(CC3CCCCC3)n2)cc1S(=O)(=O)N1CCOCC1 | 57 | 27 | 310 | 11 | – | – | – | – | –
29 | Cc1ccc(C(=O)NC(C(C)(C)C)C(C)(C)C)cc1S(=O)(=O)N1CCOCC1 | – | – | – | 9 | – | – | – | – | –
30 | Cc1ccc(-c2cc(CC3CCCCC3)[nH]n2)cc1S(=O)(=O)N1CCOCC1 | 190 | 87 | 1400 | 16 | – | – | – | – | –
31 | Cc1ccc(NC(=O)[C@@H]2C[C@@]3(C)CC[C@]2(C)O3)cc1S(=O)(=O)N1CCOCC1 | – | 660 | 2900 | 4.4 | – | – | – | – | –
32 | Cc1ccc(NC(=O)C2CCCCC2C)cc1S(=O)(=O)N1CCOCC1 (stereo unspecified) | 42 | 14 | 1800 | 130 | – | – | – | – | –
33 | Cc1ccc(-c2nc(C(C)(C)C)c[nH]2)cc1S(=O)(=O)N1CCOCC1 | 58 | 23 | 1100 | 48 | – | – | – | – | –
34 | Cc1ccc(NC(=O)C(C)(C(F)(F)F)C(F)(F)F)cc1S(=O)(=O)N1CCOCC1 | 29 | 23 | 470 | 20 | – | – | – | – | –
35 | Cc1ccc(-c2cc(CC(C)(C)C)[nH]n2)cc1S(=O)(=O)N1CCOCC1 | 120 | 75 | 750 | 10 | – | – | – | – | –
36 | Cc1ccc(-c2nnn(CC(C)(C)C)n2)cc1S(=O)(=O)N1CCOCC1 | 49 | 17 | 130 | 7.6 | – | – | – | – | –
37 | Cc1ccc(-c2noc(C(C)(C)C)n2)cc1S(=O)(=O)N1CCOCC1 | 77 | 75 | 510 | 6.8 | – | – | – | – | –
38 | Cc1ccc(-c2nnn(CC3CCCCC3)n2)cc1S(=O)(=O)N1CCOCC1 | 78 | 82 | 560 | 6.9 | – | – | – | – | –
